What was measured:
[1] = target: T1, Prostaglandin E2 receptor EP1 subtype (Homo sapiens, UniProt P34995); test: Displacement of [3H]PGE2 from human prostanoid EP1 receptor expressed in CHO-K1 cells after 30 mins by topcount liquid scintillation counting; format: cell-based
T1 sequence (P34995 whole entry): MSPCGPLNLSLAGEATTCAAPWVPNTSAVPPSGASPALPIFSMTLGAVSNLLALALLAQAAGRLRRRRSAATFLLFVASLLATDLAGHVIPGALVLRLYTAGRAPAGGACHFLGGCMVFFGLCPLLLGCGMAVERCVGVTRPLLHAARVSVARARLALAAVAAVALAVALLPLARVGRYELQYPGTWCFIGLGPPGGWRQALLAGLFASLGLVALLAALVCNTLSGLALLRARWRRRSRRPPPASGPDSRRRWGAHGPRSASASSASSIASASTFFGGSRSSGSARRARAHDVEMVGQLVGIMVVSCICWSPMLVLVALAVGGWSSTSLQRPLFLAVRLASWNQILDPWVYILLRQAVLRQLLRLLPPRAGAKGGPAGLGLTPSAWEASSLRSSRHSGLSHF
Procedure, shortened: (§1)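 Radioligand binding at the EP1 receptor. Either [3H]-GW875240X or [3H]-PGE2 is the displaced ligand. Values are pIC50, means of at least three experiments.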

[2] = target: T1, Prostaglandin E2 receptor EP1 subtype; test: Displacement of [3H]GW875240X from human prostanoid EP1 receptor expressed in CHO-K1 cells after 45 mins by topcount liquid scintillation counting; format: cell-based; procedure, shortened: as §1
[3] = target: T1, Prostaglandin E2 receptor EP1 subtype; test: Antagonist activity at human recombinant EP1 receptor expressed in CHO-K1 cells assessed as inhibition of PGE2-mediated intracellular calcium mobilization by FLIPR method; format: functional, cell-based
[4] = target: T2, Prostaglandin E2 receptor EP3 subtype (Homo sapiens, UniProt P43115); test: Antagonist activity at human recombinant EP3 receptor expressed in CHO-K1 cells assessed as inhibition of PGE2-mediated intracellular calcium mobilization by FLIPR method; format: functional, cell-based
T2 sequence (P43115 whole entry): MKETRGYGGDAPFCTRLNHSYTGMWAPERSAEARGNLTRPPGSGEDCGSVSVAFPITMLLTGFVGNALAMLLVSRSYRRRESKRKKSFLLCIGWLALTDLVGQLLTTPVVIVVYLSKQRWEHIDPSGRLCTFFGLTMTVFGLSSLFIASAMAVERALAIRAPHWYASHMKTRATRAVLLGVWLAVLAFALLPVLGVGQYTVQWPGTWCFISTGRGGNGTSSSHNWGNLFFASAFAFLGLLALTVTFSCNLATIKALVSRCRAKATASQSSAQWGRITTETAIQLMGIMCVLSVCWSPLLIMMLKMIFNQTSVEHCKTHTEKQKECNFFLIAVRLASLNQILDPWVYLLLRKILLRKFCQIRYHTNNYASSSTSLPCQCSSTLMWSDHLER

[5] = Lipophilicity, log D of compound at pH 7.4 by shake flask method; format: physicochemical; conditions: buffer
Procedure, shortened: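 Log D is determined by the shake flask method at pH 7.4.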

[6] = system: Rattus norvegicus; test: Analgesic activity in po dosed rat assessed as reversal of complete Freund's adjuvant-induced inflammatory pain after 1 hr post dose; format: functional
Procedure, shortened: (§2)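 Rat CFA inflammatory pain model. Oral dosing in 1% methylcellulose. Hypersensitivity reversal is read by weight bearing, at 1 h post-dose. The 5 mg/kg study was also read at 3 h. Dose-response groups were 3, 10 and 30 mg/kg, or 1, 3 and 10 mg/kg, with ED50 derived. Celecoxib at 10 mg/kg po served as the standard.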

[7] = Blood clearance in rat at 1 mg/kg, iv; format: ADME, organism-based; set-up: dose 1 mg/kg, route intravenous
[8] = Volume of distribution at steady state in rat at 1 mg/kg, iv; format: ADME, organism-based; set-up: dose 1 mg/kg, route intravenous; conditions: in vivo, read-out: Vdss
[9] = Half life in rat at 1 mg/kg, iv; format: ADME, organism-based; set-up: dose 1 mg/kg, route intravenous; conditions: in vivo
[10] = system: Rattus norvegicus; test: Analgesic activity in rat assessed as reversal of complete Freund's adjuvant-induced inflammatory pain at 10 mg/kg, po after 1 hr post dose; format: functional; procedure, shortened: as §2
[11] = system: Blood; test: Fraction unbound in blood of po dosed rat complete Freund's adjuvant-induced inflammatory pain model; format: ADME, organism-based; conditions: in vivo
[12] = system: Rattus norvegicus; test: Analgesic activity in po dosed rat chronic joint pain model; format: functional
Procedure, shortened: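 Rat joint pain model of chronic inflammatory pain. Oral dosing b.i.d. at 1, 3, 10 and 30 mg/kg, or at 0.3, 1, 3 and 10 mg/kg. Reversal of hypersensitivity is scored, with statistical significance testing, and ED50 is calculated.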

[13] = Ratio of drug level in brain to blood in rat complete Freund's adjuvant-induced inflammatory pain model at 10 mg/kg, po after 1 hr; format: ADME, organism-based; set-up: dose 10 mg/kg, route oral; conditions: read-out: BBR
Procedure, shortened: (§3)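 Blood and brain samples are taken from CFA rats after oral dosing in 1% methylcellulose. Sampling is at 1 h post-dose, and at 3 h in the 5 mg/kg study. Concentrations are in µM or nM, n = 7 or n = 6 for blood and n = 3 for brain. The brain:blood ratio is calculated from the same rats.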

[14] = Drug level in brain of rat complete Freund's adjuvant-induced inflammatory pain model at 10 mg/kg, po after 1 hr; format: ADME, organism-based; set-up: dose 10 mg/kg, route oral; conditions: read-out: Drug uptake; procedure, shortened: as §3
[15] = Drug level in blood of rat complete Freund's adjuvant-induced inflammatory pain model at 10 mg/kg, po after 1 hr; format: ADME, organism-based; set-up: dose 10 mg/kg, route oral; conditions: read-out: Drug uptake; procedure, shortened: as §3
[16] = system: Brain; test: Fraction unbound in brain of po dosed rat complete Freund's adjuvant-induced inflammatory pain model; format: ADME, organism-based; conditions: in vivo

Row | Structure (SMILES) | IC50 [1] | IC50 [2] | other results
1 | Cc1cc(C(=O)O)nn1Cc1cc(Cl)cn2cc(C(C)C)nc12 | 501 nM |  | 
2 | Cc1cc(C(=O)NN2CCCCC2)nn1Cc1cc(Cl)cc2cc(C(C)C)oc12 | 100 nM |  | 
3 | Cc1cc(C(=O)NC[C@H]2CCCO2)nn1Cc1cc(Cl)cc2cc(-c3ccccc3)oc12 |  | 6.31 nM | 
4 | Cc1cc(C(=O)NC2CC2)nn1Cc1cc(Cl)cc2cc(-c3ccccc3)oc12 |  | 5.01 nM | 
5 | Cc1cc(C(=O)O)nn1Cc1cc(Cl)cc2cc(C(C)(C)C)oc12 |  | 63.1 nM | 
6 | Cc1cc(C(=O)NCC(O)C(F)(F)F)nn1Cc1cc(Cl)cc2cc(-c3ccccc3)oc12 (stereo not given) |  | 25.1 nM | 
7 | CO[C@H]1CC[C@H](NC(=O)c2cc(C)n(Cc3cc(Cl)cc4cc(C(C)C)oc34)n2)CC1 |  | 316 nM | 
8 | Cc1cc(C(=O)O)nn1Cc1cc(Cl)cc2cc(C3CCCCC3)oc12 |  | 3.98 nM | 
9 | Cc1cc(C(N)=O)nn1Cc1cc(Cl)cc2cc(-c3ccccc3)oc12 |  | 5.01 nM | 
10 | Cc1cc(C(=O)NCC2CCNCC2)nn1Cc1cc(Cl)cc2cc(-c3ccccc3)oc12 |  | 20 nM | 

More lines, main results first:

Row | IC50 [1] | IC50 [2] | Structure (SMILES) | other results
11 |  | 63.1 nM | Cc1cc(NC(=O)CC2CCNCC2)nn1Cc1cc(Cl)cc2cc(-c3ccccc3)oc12 | 
12 | 126 nM |  | Cc1cc(C(=O)O)nn1Cc1cc(Cl)cn2cc(C(C)C)cc12 | 
13 | 5.01 nM |  | Cc1cc(C(=O)O)nn1Cc1cc(Cl)cc2cc(C(C)C)oc12 | Ki [3]: 0.398 nM; Ki [4]: 1000 nM
14 |  | 10 nM | Cc1cc(C(=O)NC(C)(C)C)nn1Cc1cc(Cl)cc2cc(-c3ccccc3)oc12 | logD [5]: 2.9; ED50 [6]: 5 mg/kg; clearance [7]: 28 mL/min/kg; Vd [8]: 4.3 L/kg; half-life [9]: 4.2 h; Activity [10]: 95%; Fu [11]: 0.028%; ED50 [12]: 0.6 mg/kg; Kp at 1 h [13]: 0.3; concentration at 1 h [14]: 112 nM; concentration at 1 h [15]: 381 nM; Fu [16]: 0.017%
15 | 63.1 nM |  | Cc1cc(C(=O)NC2CCOCC2)nn1Cc1cc(Cl)cc2cc(C(C)C)oc12 | 
16 |  | 25.1 nM | Cc1cc(NC(=O)C2CCN(CC(F)(F)F)CC2)nn1Cc1cc(Cl)cc2cc(-c3ccccc3)oc12 | 

— ChEMBL document CHEMBL1914431, “Discovery of a novel series of nonacidic benzofuran EP1 receptor antagonists” (Bioorg Med Chem Lett, 2011)
